Source: publication PMC12429009 (The FASEB Journal, 2025)
Entries after “also recorded” stand apart in the source; their conditions may differ.

T1: 14‐3‐3ζ Y82A (Homo sapiens, UniProt P63104, Y82A)
T1 sequence (P63104 1-245 Y82A): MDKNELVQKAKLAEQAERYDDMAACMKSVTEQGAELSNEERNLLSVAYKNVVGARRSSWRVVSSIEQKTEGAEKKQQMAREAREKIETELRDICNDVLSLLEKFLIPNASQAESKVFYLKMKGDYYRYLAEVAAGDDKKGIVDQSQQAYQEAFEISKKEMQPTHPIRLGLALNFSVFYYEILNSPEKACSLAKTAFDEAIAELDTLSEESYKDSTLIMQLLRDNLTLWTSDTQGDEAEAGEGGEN

T2: 14‐3‐3ζ WT (Homo sapiens, UniProt P63104)
T2 sequence (P63104 1-245): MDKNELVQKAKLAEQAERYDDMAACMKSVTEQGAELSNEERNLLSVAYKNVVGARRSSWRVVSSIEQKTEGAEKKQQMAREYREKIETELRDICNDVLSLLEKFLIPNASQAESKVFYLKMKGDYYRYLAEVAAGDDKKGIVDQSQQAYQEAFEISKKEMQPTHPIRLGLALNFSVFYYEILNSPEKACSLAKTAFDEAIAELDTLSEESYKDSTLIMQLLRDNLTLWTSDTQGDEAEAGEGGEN

T3: 14‐3‐3ζ R55A (Homo sapiens, UniProt P63104, R55A)
T3 sequence (P63104 1-245 R55A): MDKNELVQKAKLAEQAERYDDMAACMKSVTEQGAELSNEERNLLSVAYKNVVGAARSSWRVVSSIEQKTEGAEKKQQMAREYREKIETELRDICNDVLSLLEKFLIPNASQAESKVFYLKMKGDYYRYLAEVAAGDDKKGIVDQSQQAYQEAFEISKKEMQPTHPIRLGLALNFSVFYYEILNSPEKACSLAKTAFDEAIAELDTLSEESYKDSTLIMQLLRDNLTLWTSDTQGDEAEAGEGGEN


Experiments:
[1] = molecular target: T1, 14‐3‐3ζ Y82A; experiment: ExoS peptide binding to 14‐3‐3ζ Y82A by microscale thermophoresis, effect of ATP; settings: MST; different concentrations of ATP
Outline: (§1)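 Purified untagged mutant 14‑3‑3ζ, starting at 32 μM, serially diluted 2‑fold in 10 μM FAM‑labeled peptide, in the FP binding buffer (50 mM Na‑HEPES pH 8.0, 150 mM NaCl, 10% glycerol), with ATP at several concentrations. Fluorescent counts and power set beforehand. Samples read in standard glass capillaries on a Monolith NT.115.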

[2] = test system: 14‐3‐3ζ E180A; format: binding, human; settings: FP; 1 mM ATP; 5FAM‐labeled ExoS peptide 62.5 nM, 25°C, 30 min
Outline: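 Recombinant human 14‑3‑3ζ mutant, His‑tagged, expressed in E. coli BL21 DE3, purified by Ni‑NTA and size exclusion, tag removed with TEV, buffer‑exchanged into 50 mM Na‑HEPES pH 8.0, 150 mM NaCl, 10% glycerol. N‑terminal FAM‑peptide held at 62.5 nM, protein titrated 8 to 0.0625 μM, 1 mM ATP in binding buffer. 25°C, dark, 30 min; anisotropy change read; K_D fitted.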

[3] = molecular target: T2, 14‐3‐3ζ WT; format: binding; settings: MST
Outline: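 Labelled peptide binding by thermophoresis with recombinant, TEV‐cleaved 14‐3‐3ζ WT. Protein from 32 μM serially diluted 2‐fold with 10 μM FAM‐peptide in FP buffer (50 mM Na‐HEPES pH 8.0, 150 mM NaCl, 10% glycerol), at varied ATP concentrations. Fluorescence counts and power set per manufacturer. Standard glass capillaries; fit in instrument software.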

[4] = molecular target: T3, 14‐3‐3ζ R55A; experiment: ExoS peptide binding to 14‐3‐3ζ R55A by microscale thermophoresis, effect of ATP; settings: MST; different concentrations of ATP
Outline: as §1

[5] = molecular target: T2, 14‐3‐3ζ WT; experiment: LiP‐MS; format: binding; settings: 500 μM ATPγS
[6] = molecular target: T2, 14‐3‐3ζ WT; format: binding; settings: FP, 25°C, 30 min; for effect on binding of mode 1 or mode 2 peptides to 14‐3‐3ζ: 1 mM ATP or ATPγS, peptide 62.5 nM, protein 8 to 0.0625 μM
Outline: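 Untagged recombinant 14‐3‐3ζ WT apoprotein (His‐tagged, expressed in E. coli BL21 DE3, Ni‐NTA then size exclusion, TEV‐cleaved) in 50 mM Na‐HEPES pH 8.0, 150 mM NaCl, 10% glycerol. N‐terminal FAM peptides fixed at 62.5 nM, protein titrated 8 to 0.0625 μM, ±1 mM ATP or ATPγS in binding buffer. 30 min at 25°C in the dark, then anisotropy read; K_D fitted.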

[7] = molecular target: T2, 14‐3‐3ζ WT; experiment: Peptide binding to 14‐3‐3ζ WT by surface plasmon resonance, effect of ATPγS; settings: SPR, HBS‐P pH 7.4
Outline: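 Amine coupling of recombinant 14‐3‐3ζ WT onto a CM5 chip to 4000 RU. Analyte 10 μM peptide with 10 μM to 1 mM ATPγS in HBS‐P (10 mM Na‐HEPES pH 7.4, 150 mM NaCl, 0.005% v/v Tween‐20). RU change during association and dissociation recorded. Sensorgrams fitted to a 1:1 binding model; relative response compared across ATPγS concentrations.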

[8] = molecular target: T1, 14‐3‐3ζ Y82A; experiment: ExoS peptide binding to Y82A by surface plasmon resonance, effect of ATPγS; settings: SPR; 10 μM to 1 mM ATPγS with 10 μM peptide; HBS‐P pH 7.4; qualitative
Outline: (§2)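 Mutant 14‑3‑3ζ amine‑coupled to a CM5 chip at 4000 RU. ATPγS from 10 μM to 1 mM, together with 10 μM peptide, injected in HBS‑P (10 mM Na‑HEPES pH 7.4, 150 mM NaCl, 0.005% Tween‑20). RU changes on association and dissociation tracked; sensorgrams fitted to a 1:1 binding model.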

[9] = molecular target: T3, 14‐3‐3ζ R55A; experiment: ExoS peptide binding to R55A by surface plasmon resonance, effect of ATPγS; settings: SPR; 10 μM to 1 mM ATPγS with 10 μM peptide; HBS‐P pH 7.4; qualitative
Outline: as §2

[10] = test system: 14‐3‐3τ; settings: cited from earlier work

Molecule	effect on binding of ExoS peptide to Y82A [1]	effect on binding of ExoS peptide to E180A mutant [2]	type of inhibition of ExoS peptide binding ([3]; 14‐3‐3ζ WT, ATP at the dimer interface)	effect on binding of phosphopeptide to ζWT ([3]; FAM‐labeled peptide)	effect on binding of ExoS peptide to ζWT ([3]; different concentrations of ATP)	effect on binding of ExoS peptide to R55A [4]	ATP binding site suggested by LiP‐MS [5]	effect on binding of mode 1 or mode 2 peptides to 14‐3‐3ζ [6]	effect on binding of ExoS peptide to 14‐3‐3ζ WT ([6]; 1 mM ATP, 5FAM‐labeled ExoS peptide 62.5 nM)	effect on binding of nonphosphopeptide ExoS to ζWT ([7]; 10 μM to 1 mM ATPγS with 10 μM peptide, qualitative)	effect on binding of mode 2 phosphopeptide to 14‐3‐3ζ WT ([7]; 1 mM ATPγS)	effect on binding of nonphosphopeptide ExoS to Y82A [8]	protection against Proteinase K cleavage (SDS PAGE) ([5]; 25°C, 30 min, Proteinase K 1:100, 1 min at 25°C)	Log2 fold change of conformotypic peptide, ATPγS bound versus unbound ([5]; peptide YDDMAAC (19–25), C_SEMI, adjusted p 2.49E‐02)	Log2 fold change of conformotypic peptide, ATPγS bound versus unbound ([5]; peptide YDDMAACMK (19–27), FULL_TRP, adjusted p 6.47E‐03)	effect on binding of nonphosphopeptide ExoS to R55A [9]	ATP/ADP exchange activity [10]
Nc1ncnc2c1ncn2[C@@H]1O[C@H](COP(=O)(O)OP(=O)(O)OP(=O)(O)O)[C@@H](O)[C@H]1O [ATP]	did not affect the binding	marginally but reproducibly decreased	as a non‐competitive inhibitor by binding to the dimer interface	did not show any effect	the binding of nonphosphorylated ExoS peptide decreased in the presence of ATP; also recorded: concentration‐dependent inhibition	did not affect the binding	there is a second ATP binding site at the dimer interface	no effect	marginally but reproducibly decreased	–	–	–	–	–	–	–	–
Nc1ncnc2c1ncn2[C@@H]1O[C@H](CO[P@](=O)(O)O[P@](=O)(O)O[P@@](=O)(O)S)[C@@H](O)[C@H]1O [ATPγS]	–	–	–	–	–	–	81–91 residues which are part of the dimer interface, were exclusively protected by ATPγS	no effect	–	definitive decrease; also recorded: concentration‐dependent inhibition	did not show any effect	definitive decrease	protects the protein against proteolytic cleavage	−1.0	1.8	definitive decrease	–
14‐3‐3τ: 14‐3‐3 tau paralog (protein, UniProt P27348 1-245, looked up) 14-3-3 protein theta: MEKTELIQKAKLAEQAERYDDMATCMKAVTEQGAELSNEERNLLSVAYKNVVGGRRSAWRVISSIEQKTDTSDKKLQLIKDYREKVESELRSICTTVLELLDKYLIANATNPESKVFYLKMKGDYFRYLAEVACGDDRKQTIDNSQGAYQEAFDISKKEMQPTHPIRLGLALNFSVFYYEILNNPELACTLAKTAFDEAIAELDTLNEDSYKDSTLIMQLLRDNLTLWTSDSAGEECDAAEGAEN	–	–	–	–	–	–	–	–	–	–	–	–	–	–	–	–	has an ATP/ADP exchange activity
